Source: PubChem BioAssay (several laboratories)
NR1D1 modulator: modulators of Rev-erb alpha DNA binding, primary screen, biochemical, FITC-DNA, fluorescence polarization, uHTS; 0.79% of 370,000 active; Nuclear receptor subfamily 1 group D member 1 (Homo sapiens), P20393; activity, % at 10 µM; Rev-erbα–FITC-DNA binding, 90 min; AID 1259318, 2017;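 active means activity above about 14%, limit read from the data; passing the limit was not always enough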
MC4R ag barr: MC4R agonists recruiting beta-arrestin, primary screen, cell-based, luminescence, agonist arm of biased-ligand search; 0.98% of 360,000 active; Melanocortin receptor 4 (Homo sapiens), P32245; activation, % at 8.9 µM; U2OS MC4R beta-arrestin complementation; percent of melanotan II response, DMSO zero; AID 540308, 2011;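 active means activation above a per-plate cutoff, the mean activation of sample wells on that plate plus 3 SD, cut at about 8% in these data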
Target sequence (P32245 whole entry, looked up): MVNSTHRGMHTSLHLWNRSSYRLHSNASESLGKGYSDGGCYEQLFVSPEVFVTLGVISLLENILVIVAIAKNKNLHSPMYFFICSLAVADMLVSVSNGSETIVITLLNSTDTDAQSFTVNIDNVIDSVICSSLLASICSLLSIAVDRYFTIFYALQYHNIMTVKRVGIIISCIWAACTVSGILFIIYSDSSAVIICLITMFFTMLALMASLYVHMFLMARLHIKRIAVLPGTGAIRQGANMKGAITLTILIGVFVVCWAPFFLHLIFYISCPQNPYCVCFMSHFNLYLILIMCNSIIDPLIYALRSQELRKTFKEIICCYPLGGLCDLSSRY
NR2E3 ag-1: NR2E3 agonists in two-hybrid cells, primary screen, cell-based, luminescence, CHO-S, Gal4-NCOR/VP16-NR2E3; inhibition of corepressor binding, % at 3.98 µM; luciferase; 0.35% of 360,000 active; Photoreceptor-specific nuclear receptor (Homo sapiens), Q9Y5X4;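 active means inhibition above the mean of all tested compounds plus 3 SD, cut at about 70% in these data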;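 further: higher means lower luciferase signal from less NR2E3 corepressor binding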
NR2E3 ag-2: inhibitors of NR2E3-RetCOR corepressor binding, primary screen, NR2E3 agonist project, biochemical, TR-FRET, GST-NR2E3, biotin-RetCOR. 1536-well. inhibition of corepressor binding, % at 4.78 µM. 0.12% of 320,000 active. AID 2300, 2010;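 active means percent inhibition above the cutoff of mean plus 3 SD of all tested compounds, set per screening campaign, cut at about 20% in these data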
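Test system: GST-NR2E3 and biotin-RetCOR proteins | Quantity: 1.35 nM GST-tagged NR2E3 final | Medium: Tris pH 7.5 | Also added: 7 nM biotin-RetCOR | Dosing: Compound at 4.8 µM, single dose | Timing: 5 h at 4 °C | Detection: Time-resolved FRET | Read-out basis: Percent inhibition | Benchmarks: Biotin wells as high control, 0.6% DMSO wells as low control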
PG9 Ab binder: binders of HIV-1 gp120 antibody PG9, primary screen, biochemical, TR-FRET | TR-FRET gp120-PG9 antibody binding | inhibition, % at 6.7 µM | 0.43% of 360,000 active; in the data active means inhibition above about 8.5%
MC4R antag cAMP: MC4R antagonists of cAMP signaling, primary screen, cell-based, TR-FRET, antagonist arm of biased-ligand search; Melanocortin receptor 4 (Homo sapiens), P32245; MC4R-expressing cells, MTII-stimulated cAMP, LANCE TR-FRET; inhibition, % at 6.5 µM; 0.48% of 360,000 active; AID 540295, 2011;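 active means inhibition above its plate's cutoff, the mean of tested wells on that plate plus 3 SD, cut at about 29% in these data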
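Material – human MC4R-expressing U2OS cells · Repeats – no replicates · Detection – TR-FRET with Eu-cAMP and labeled anti-cAMP, 671 nm · Times – compound 30 min, challenge 1 h, detection 1 h · Compound – single nominal compound dose of 6.5 µM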
MC4R barr conf: MC4R beta-arrestin agonists, retest, confirmation, cell-based, luminescence, U2OS | activation, % at 8.9 µM | U2OS MC4R beta-arrestin recruitment; scaled DMSO 0%, Melanotan II 100% | 31% of 2,400 active | shares compounds with MC4R ag barr;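 active means mean activation across replicates above the hit cutoff set in the earlier primary screen, cut at about 8% in these data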
MOR-DOR barr ag: agonists of MOR-DOR heterodimerization, counter-screen for MC4R biased agonist project, cell-based, luminescence; shares compounds with MC4R ag barr; U2OS PathHunter beta-arrestin, beta-gal luminescence; percent of deltorphin B response, DMSO zero; activation, % at 9.2 µM; 5.8% of 2,400 active; AID 602194, 2012;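 active means mean activation across replicates exceeds the hit threshold derived in the earlier primary screen, cut at about 18% in these data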
PG9 binder conf: binders of anti-gp120 antibody PG9, confirmation, biochemical, TR-FRET. shares compounds with PG9 Ab binder. TR-FRET PG9 antibody binding. inhibition, % at 6.7 µM. 90% of 1,500 active. AID 651571, 2012; in the data active means inhibition above about 9%
PGV04 Ab binding: binders of control antibody PGV04, counter-screen for PG9 antibody binder project, biochemical, TR-FRET, distinct HIV envelope site | shares compounds with PG9 Ab binder | TR-FRET PGV04 antibody-gp120 binding | inhibition, % at 6.7 µM | 95% of 1,500 active | AID 651604, 2012; in the data active means inhibition above about 9.5%
PG9 bind DR: small-molecule binders of antibody PG9, dose response, biochemical, TR-FRET, HIV-1 gp120 antibody | shares compounds with PG9 Ab binder | TR-FRET PG9 antibody-gp120 binding inhibition | IC50, µM | 95 tested, under 10 active; in the data active means IC50 below about 10 µM
PGV04 binding DR: binders of control antibody PGV04, dose response, counter-screen for PG9 antibody binder project, biochemical, TR-FRET, distinct HIV envelope site; shares compounds with PG9 Ab binder; 20% of 95 active; TR-FRET binding to control antibody PGV04; IC50, µM
PG126 DR counter: binders of control antibody PG126, dose response, counter-screen for PG9 antibody binder project, biochemical, TR-FRET, distinct HIV envelope site | 20% of 95 active | shares compounds with PG9 Ab binder | IC50, µM | TR-FRET binding to antibody PG126, counterscreen
NR1D1 mod conf: modulators of Rev-erb alpha DNA binding, confirmation, biochemical, FITC-DNA, fluorescence polarization, single point. 90 min. shares compounds with NR1D1 modulator. activation, % at 25 µM. 61% of 3,000 active. AID 1259319, 2017;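 active means activation at or above a set limit, or at least 3 SD above the negative control mean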
RORg counter: modulation of RORgamma DNA binding, dose response, counter-screen for Rev-erb alpha modulator project, biochemical, fluorescence polarization, FITC-DNA. shares compounds with NR1D1 modulator. purified RORgamma protein-FITC-DNA binding. IC50, µM. 8% of 910 active;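 active means Compounds whose fitted half-maximal concentration for disrupting protein-DNA binding is below 10 micromolar; the record names Rev-erb in its text, so the target is in doubt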
A number is an active result. A selection: hits, their analogues and other compounds. The true share with any hit is near 2.7%. Unless noted, no stated cut-off is given here; in the data, active means IC50 below about 9 µM; inactive means the rest.

`COc1cc(NC(=O)c2ccc(-c3ccc(F)c(F)c3)c3ccoc23)cc(OC)c1OC` gave NR1D1 modulator 18, MC4R ag barr 14, NR2E3 ag-1 inactive, PG9 Ab binder inactive, MC4R antag cAMP inactive, MC4R barr conf inactive, MOR-DOR barr ag inactive and NR1D1 mod conf inactive.
`COc1ccc(C(=O)COC(=O)c2cc(=O)[nH]c3ccccc23)c(OC)c1` gave NR1D1 modulator 77, MC4R ag barr 12, NR2E3 ag-1 inactive, NR2E3 ag-2 inactive, PG9 Ab binder 46, MC4R antag cAMP inactive, MC4R barr conf inactive, MOR-DOR barr ag inactive, PG9 binder conf 50, PGV04 Ab binding 78, NR1D1 mod conf 37 and RORg counter inactive.
Screening O=C(CCSc1nnc2ccc3ccccc3n12)Nc1ccc(F)cc1 returned NR1D1 modulator 44, MC4R ag barr 39, NR2E3 ag-1 inactive, NR2E3 ag-2 inactive, PG9 Ab binder 23, MC4R antag cAMP inactive, MC4R barr conf inactive, MOR-DOR barr ag inactive, PG9 binder conf inactive, PGV04 Ab binding 21 and NR1D1 mod conf 22.
`Cc1sc(-c2c(C#N)c(N)nc3c2CCCCCC3)cc1[N+](=O)[O-]` gave NR1D1 modulator inactive, MC4R ag barr inactive, NR2E3 ag-1 inactive, NR2E3 ag-2 inactive, PG9 Ab binder inactive and MC4R antag cAMP inactive.
Screening Cc1[nH]nc2nc(SCC(=O)NC3CCCCC3)n(-c3ccc(Br)cc3)c(=N)c12 returned NR1D1 modulator 64, MC4R ag barr 17, NR2E3 ag-1 inactive, NR2E3 ag-2 inactive, PG9 Ab binder inactive, MC4R antag cAMP inactive, MC4R barr conf inactive, MOR-DOR barr ag 23, NR1D1 mod conf 65 and RORg counter inactive.
Cc1ccc(-c2cc(-c3ccccc3Cl)c(C#N)c(N)n2)o1 was read as NR1D1 modulator inactive, MC4R ag barr inactive, NR2E3 ag-1 inactive, NR2E3 ag-2 inactive, PG9 Ab binder inactive and MC4R antag cAMP inactive.
Screening O=C(Nc1nnc(SCc2ccccc2)s1)c1cc2c(s1)CCCC2 returned NR1D1 modulator 52, MC4R ag barr 20, NR2E3 ag-1 inactive, NR2E3 ag-2 inactive, PG9 Ab binder 9.7, MC4R antag cAMP inactive, MC4R barr conf 8.3, MOR-DOR barr ag inactive, PG9 binder conf 21, PGV04 Ab binding 17, PG9 bind DR inactive, PGV04 binding DR inactive, PG126 DR counter inactive, NR1D1 mod conf 34 and RORg counter inactive.
For CS(=O)(=O)c1ccc2sc(NC(=O)c3cc4ccccc4o3)nc2c1 the results were NR1D1 modulator inactive, MC4R ag barr inactive, NR2E3 ag-1 inactive, NR2E3 ag-2 inactive, PG9 Ab binder inactive and MC4R antag cAMP inactive.
For CCN(C(=O)c1cc2c(=O)[nH]c3ccc(C)cc3c2s1)c1ccc(F)cc1 the results were NR1D1 modulator inactive, MC4R ag barr 12, NR2E3 ag-1 inactive, NR2E3 ag-2 inactive, PG9 Ab binder 15, MC4R antag cAMP inactive, MC4R barr conf inactive, MOR-DOR barr ag inactive, PG9 binder conf 14 and PGV04 Ab binding 24.
`Cc1c(NC(=O)c2cccs2)cccc1[N+](=O)[O-]` gave NR1D1 modulator inactive, MC4R ag barr inactive, NR2E3 ag-1 inactive, NR2E3 ag-2 inactive, PG9 Ab binder inactive and MC4R antag cAMP inactive.
`N/C(=N\c1nc(CSc2nc3ccccc3s2)cc(=O)[nH]1)Nc1ccc(F)cc1` gave NR1D1 modulator inactive, MC4R ag barr 12, NR2E3 ag-1 inactive, NR2E3 ag-2 inactive, PG9 Ab binder 9.3, MC4R antag cAMP inactive, MC4R barr conf inactive, MOR-DOR barr ag inactive, PG9 binder conf 27 and PGV04 Ab binding 40.
Cc1ccc(-c2cc(C(=O)N(C)Cc3cnn(C)c3C)c3cc(Br)ccc3n2)cc1 was read as NR1D1 modulator inactive, MC4R ag barr 9.7, NR2E3 ag-1 inactive, NR2E3 ag-2 inactive, PG9 Ab binder 21, MC4R antag cAMP inactive, MC4R barr conf inactive, MOR-DOR barr ag inactive, PG9 binder conf 25 and PGV04 Ab binding 30.
